Laboratory results as given in ChEMBL document CHEMBL4257476, “Design, synthesis and biological evaluation of novel 5-hydroxy-2-methyl-4H-pyran-4-one derivatives as antiglioma agents” (Medchemcomm, 2018).

How the values were obtained:
HT-1080 [1] = test: Antiproliferative activity against human HT1080 cells by MTT assay; type: functional, cell-based
Procedure, shortened: (§1)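 MTT viability: cells grown in DMEM with 10% FBS, 2 mM L-glutamine and penicillin/streptomycin at 37 °C, 5% CO2. Seeded 5000/well for 12 h. Compound diluted 1000× from DMSO stock (final DMSO <0.1%). MTT conversion to formazan for 4 h, absorbance at 562 nm. 4 replicate wells per concentration, at least three runs.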

[2] = target: Isocitrate dehydrogenase [NADP] cytoplasmic (Homo sapiens, UniProt O75874, R132H); test: Inhibition of His-tagged recombinant human IDH1 R132H mutant expressed in Escherichia coli Rosetta (DE3) preincubated for 30 mins followed by NADPH/alpha-KG addition and measured after 1 hr
Sequence of Isocitrate dehydrogenase [NADP] cytoplasmic (O75874 2-414 R132H limits assumed): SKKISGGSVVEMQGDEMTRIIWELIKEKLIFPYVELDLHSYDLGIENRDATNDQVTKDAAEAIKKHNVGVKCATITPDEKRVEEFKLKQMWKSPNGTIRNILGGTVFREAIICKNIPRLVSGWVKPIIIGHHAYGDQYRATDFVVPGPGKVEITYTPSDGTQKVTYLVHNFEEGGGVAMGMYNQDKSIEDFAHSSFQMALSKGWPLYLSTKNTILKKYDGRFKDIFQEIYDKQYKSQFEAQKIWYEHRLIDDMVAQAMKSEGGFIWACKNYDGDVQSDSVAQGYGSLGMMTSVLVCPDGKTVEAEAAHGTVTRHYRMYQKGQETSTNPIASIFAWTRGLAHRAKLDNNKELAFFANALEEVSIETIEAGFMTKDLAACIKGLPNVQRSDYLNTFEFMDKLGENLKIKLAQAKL
Procedure, shortened: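 His-tagged mutant human IDH1 expressed from pET28a in E. coli Rosetta (DE3) with 1 mM IPTG, purified on Ni-NTA with imidazole step elution. Enzyme and compound preincubated 30 min at room temperature in 50 mM Tris, 200 mM NaCl, 5 mM β-mercaptoethanol, 2 mM MgSO4, 10% glycerol. MgCl2, NADPH and α-KG then added, 1 h at 37 °C; NADPH consumption read at 340 nm.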

U-87 MG [3] = test: Antiproliferative activity against human U87 cells by MTT assay; type: functional, cell-based, U-87MG ATCC; procedure, shortened: as §1
U-87 MG [4] = test: Antimigratory activity in human U87 cells assessed as migration rate at 1 uM after 24 hrs by scratch assay (reference value: 17.5%); type: functional, U-87MG ATCC
U-87 MG [5] = test: Antimigratory activity in human U87 cells assessed as migration rate at 1 uM after 12 hrs by scratch assay (reference value: 51.3%); type: functional, U-87MG ATCC
HT-1080 [6] = test: Antimigratory activity in human HT1080 cells assessed as scratch area at 10 uM after 6 hrs (reference value: 58.7%); type: functional
[7] = tested on: Isocitrate dehydrogenase [NADP] cytoplasmic (Homo sapiens), O75874 [R132H]; test: Inhibition of IDH1 […] cells assessed as decrease in D-2HG levels at 1 uM after 48 hrs by HPLC-MS analysis relative to control; type: cell-based
Sequence of Isocitrate dehydrogenase [NADP] cytoplasmic (Homo sapiens), O75874 [R132H] (O75874 whole entry R132H): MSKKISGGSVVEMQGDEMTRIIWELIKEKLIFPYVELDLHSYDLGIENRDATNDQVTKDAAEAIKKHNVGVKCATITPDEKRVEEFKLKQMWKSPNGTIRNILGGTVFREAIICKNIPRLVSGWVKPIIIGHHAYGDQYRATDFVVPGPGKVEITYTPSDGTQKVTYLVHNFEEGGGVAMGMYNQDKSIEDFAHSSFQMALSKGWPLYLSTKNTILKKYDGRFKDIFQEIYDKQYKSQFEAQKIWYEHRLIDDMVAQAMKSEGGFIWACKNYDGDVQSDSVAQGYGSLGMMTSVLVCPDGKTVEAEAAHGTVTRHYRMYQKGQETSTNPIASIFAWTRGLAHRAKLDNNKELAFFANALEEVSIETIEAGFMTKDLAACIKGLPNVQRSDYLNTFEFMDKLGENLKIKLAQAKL
Procedure, shortened: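 HT1080 cells (1×10^5/well, 6-well plates) attached overnight in DMEM with 10% dialyzed FBS. Treated 48 h with rising compound concentrations in 2 mL medium. Quantified by SIM at 147 Da from peak area against an authentic D-2HG standard curve.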

HT-1080 [8] = test: Antimigratory activity in human HT1080 cells assessed as scratch area at 10 uM after 12 hrs (reference value: 23.3%); type: functional
U-87 MG [9] = test: Inhibition of colony formation of human U87 cells at 1 uM after 8 days by Giemsa-Wright staining-based assay relative to control; type: functional, U-87MG ATCC; conditions: 192 h
Procedure, shortened: (§2)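 Colony formation: 200 cells/well in 6-well plates, 2 mL medium, treated 8 days with DMSO control or compound. Cells then washed three times with cold PBS, fixed in 95% cold MeOH for 15 min, and stained with Giemsa-Wright. Colonies counted by eye at least three times.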

HT-1080 [10] = test: Antimigratory activity in human HT1080 cells assessed as scratch area at 1 uM after 6 hrs (reference value: 58.7%); type: functional
HT-1080 [11] = test: Antimigratory activity in human HT1080 cells assessed as scratch area at 1 uM after 12 hrs (reference value: 23.3%); type: functional
HT-1080 [12] = test: Inhibition of colony formation of human HT1080 cells at 1 uM after 8 days by Giemsa-Wright staining-based assay relative to control; type: functional; conditions: HT-1080, 192 h; procedure, shortened: as §2
U-87 MG [13] = test: Inhibition of colony formation of human U87 cells at 0.5 uM after 8 days by Giemsa-Wright staining-based assay relative to control; type: functional, U-87MG ATCC; conditions: 192 h; procedure, shortened: as §2
U-87 MG [14] = test: Inhibition of colony formation of human U87 cells after 8 days by Giemsa-Wright staining-based assay; type: functional, cell-based; conditions: U-87MG ATCC; procedure, shortened: as §2
HT-1080 [15] = test: Inhibition of colony formation of human HT1080 cells at 0.5 uM after 8 days by Giemsa-Wright staining-based assay relative to control; type: functional; conditions: HT-1080, 192 h; procedure, shortened: as §2

Row | IC50 (HT-1080 [1]) | IC50 [2] | IC50 (U-87 MG [3]) | Compound | further results
1 | > 50 µM | > 50 µM | 27.2 µM | Cc1cc(=O)c(O)c(C(c2ccc(CCc3ccccc3)cc2)c2oc(C)cc(=O)c2O)o1 | –
2 | > 50 µM | > 50 µM | > 50 µM | Cc1cc(=O)c(O)c(Cc2ccccc2)o1 | –
3 | 26.6 µM | > 50 µM | 29.5 µM | CCCOc1ccc(C(c2oc(C)cc(=O)c2O)c2oc(C)cc(=O)c2O)cc1 | –
4 | 28.3 µM | > 50 µM | 30.9 µM | C=CCOc1ccc(C(c2oc(C)cc(=O)c2O)c2oc(C)cc(=O)c2O)cc1 | –
5 | 24.4 µM | > 50 µM | > 50 µM | Cc1cc(=O)c(O)c(Cc2ccc(C(F)(F)F)cc2)o1 | –
6 | > 50 µM | > 50 µM | > 50 µM | Cc1cc(=O)c(O)c(Cc2ccc(Cl)cc2)o1 | –
7 | > 50 µM | > 50 µM | > 50 µM | Cc1cc(=O)c(O)c(Cc2ccc(OCc3ccccc3)cc2)o1 | –
8 | – | 0.08 µM | 20.1 µM | Cc1ccccc1C(C(=O)NC1CCCCC1)N(C(=O)Cn1ccnc1C)c1cccc(F)c1 (stereo not given) | Activity (U-87 MG [4]): 51%; Activity (U-87 MG [5]): 84%; Activity (HT-1080 [6]): 70%; inhibition [7]: 86.9%; Activity (HT-1080 [8]): 56%
9 | 2.6 µM | 32 µM | 5.2 µM | COc1ccc(COc2ccc(C(c3oc(C)cc(=O)c3O)c3oc(C)cc(=O)c3O)cc2)cc1 | –
10 | 3.06 µM | > 50 µM | > 50 µM | Cc1cc(=O)c(O)c(C(c2ccc(OCc3ccc([N+](=O)[O-])cc3)cc2)c2oc(C)cc(=O)c2O)o1 | –
11 | 1.43 µM | 23.1 µM | 4.6 µM | Cc1cc(=O)c(O)c(C(c2ccc(OCc3ccccc3)cc2)c2oc(C)cc(=O)c2O)o1 | Activity (U-87 MG [4]): 69.5%; inhibition at 1 µM (U-87 MG [9]): 96.8%; Activity (U-87 MG [5]): 82.8%; Activity (HT-1080 [10]): 61%; Activity (HT-1080 [11]): 43.5%; inhibition at 1 µM (HT-1080 [12]): 99.5%; inhibition [7]: 86.5%; inhibition at 0.5 µM (U-87 MG [13]): 11.3%; inhibition (U-87 MG [14]): Dose-dependent effect; inhibition at 0.5 µM (HT-1080 [15]): 75%
12 | > 50 µM | > 50 µM | > 50 µM | Cc1cc(=O)c(O)c(Cc2ccc(F)cc2)o1 | –
